The values below come from ChEMBL document CHEMBL3124917, “Design, synthesis, and biological evaluation of deuterated C-aryl glycoside as a potent and long-acting renal sodium-dependent glucose cotransporter 2 inhibitor for the treatment of type 2 diabetes” (J Med Chem, 2014).

Each structure is given as a SMILES string.

The subject of series [1] is Rattus norvegicus. Kind of series: Antidiabetic activity in Sprague-Dawley rat assessed as urinary glucose excretion at 1 mg/kg, po administered 1 hr prior to glucose challenge measured after 1 to 4 hrs relative to dapagliflozin. In kind it is functional, Urine. In outline:
(§1)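 Overnight-fasted Sprague-Dawley rats, n = 3 per group, dosed 1 mg/kg by oral gavage in 30% PEG400; controls received vehicle. Oral glucose (2 g/kg, 10 mL/kg) given 1 h post-dose. Urine collected in metabolic cages at 0–4 and 4–24 h, glucose measured on a biochemistry analyzer. Expressed as % of reference positive control; mean ± SD.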

Series [2] concerns Canis familiaris. Kind of series: Antidiabetic activity in Beagle dog assessed as urinary glucose excretion at 0.03 mg/kg, po administered 1 hr prior to glucose challenge measured after 1 to 8 hrs relative to dapagliflozin. The format is functional, Canis lupus familiaris, Urine. In outline:
(§2)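 Overnight-fasted beagle dogs, n = 3 per group, given 0.03 mg/kg orally by gavage in 10% PEG400; vehicle controls received 10% PEG400. Oral glucose (2 g/kg, 5 mL/kg) given 1 h post-dose. Urine collected in metabolic cages at 0–8 and 8–24 h, glucose read on a biochemistry analyzer. Expressed as % of reference positive control; mean ± SD.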

Series [3] deals with Rattus norvegicus. In words: Antidiabetic activity in Sprague-Dawley rat assessed as urinary glucose excretion at 1 mg/kg, po administered 1 hr prior to glucose challenge measured after 4 to 24 hrs relative to dapagliflozin. In kind it is functional, Urine. In short, it runs like this: as §1
Series [4] relates to Canis familiaris. Kind of series: Antidiabetic activity in Beagle dog assessed as urinary glucose excretion at 0.03 mg/kg, po administered 1 hr prior to glucose challenge measured after 8 to 24 hrs relative to dapagliflozin. The format is functional, Canis lupus familiaris, Urine. In outline: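 Overnight-fasted beagle dogs, n = 3 per group, given 0.03 mg/kg orally by gavage in 10% PEG400; vehicle controls received 10% PEG400. Oral glucose (2 g/kg, 5 mL/kg) given 1 h post-dose. Expressed as % of reference positive control; mean ± SD.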

For series [5], the system named is Canis familiaris. In words: Antidiabetic activity in Beagle dog assessed as urinary glucose excretion at 0.03 mg/kg, po administered 1 hr prior to glucose challenge measured after 1 to 24 hrs relative to dapagliflozin. In kind it is functional, Canis lupus familiaris, Urine. In outline: as §2
Series [6] deals with Rattus norvegicus. Kind of series: Antidiabetic activity in Sprague-Dawley rat assessed as urinary glucose excretion at 1 mg/kg, po administered 1 hr prior to glucose challenge measured after 1 to 24 hrs relative to dapagliflozin. The format is functional, Urine. In outline: as §1
A short description of series [7]: AUC (0 to infinity) in Sprague-Dawley rat at 3 mg/kg, po by LC-MS/MS analysis. The format is ADME, organism-based. The arrangement: time infinity, dose 3 mg/kg, route oral. Conditions: plasma. In outline: (§3)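 Male Sprague-Dawley rats, n = 4 per group, overnight-fasted. Oral gavage of 3 or 1 mg/kg in 30% PEG400; i.v. arm at 1 mg/kg. Orbital plexus blood taken under ether at 0.083–24 h; plasma deproteinized and assayed by LC-MS/MS. Noncompartmental parameters derived; mean ± SD reported.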

Series [8] can be described thus: Tmax in Sprague-Dawley rat at 3 mg/kg, po by LC-MS/MS analysis. In kind it is ADME, organism-based. The arrangement: dose 3 mg/kg, route oral. Conditions: in vivo. In outline:
as §3

Series [9] is described as follows: Cmax in Sprague-Dawley rat at 3 mg/kg, po by LC-MS/MS analysis. The format is ADME, organism-based. Also noted: dose 3 mg/kg, route oral. Conditions: in vivo. In outline:
as §3

Series [10] is described as follows: Half life in Sprague-Dawley rat at 3 mg/kg, po by LC-MS/MS analysis. The note with it: in vivo. In kind it is ADME, organism-based. Also noted: dose 3 mg/kg, route oral. In outline: as §3
Series [11] in a line: Drug metabolism in Sprague-Dawley rat assessed as compound remaining at 50 mg/kg, po after 5 days by HPLC analysis. The arrangement: dose 50 mg/kg, route oral. Conditions: in vivo, read-out: Drug metabolism. The format is ADME, organism-based.

On to `[2H][C@@]1(c2ccc(Cl)c(Cc3ccc(OCC)cc3)c2)O[C@H](CO)[C@@H](O)[C@H](O)[C@H]1O`, for which the Activity in the series with Rattus norvegicus [1] stood at 193 mg; in the series on Canis familiaris [2], 3760 mg; with Rattus norvegicus [3], 2460 mg; with Canis familiaris [4] it was 8910 mg; in the series with Canis familiaris [5] it was 12700 mg; in the series on Rattus norvegicus [6], 2650 mg.

As a reminder, the AUC(0-inf) is total exposure, with the tail of the curve extrapolated. Lower therefore signals low exposure. Take `[2H]C([2H])(c1ccc(OCC)cc1)c1cc([C@@H]2O[C@H](CO)[C@@H](O)[C@H](O)[C@H]2O)ccc1Cl`: the Activity in the series on Rattus norvegicus [1] was 168 mg; in the series with Canis familiaris [2] it was 3400 mg; in the series on Rattus norvegicus [3], 2060 mg; in the series on Canis familiaris [4], 6830 mg; in the series on Canis familiaris [5] it was 10200 mg; in the series on Rattus norvegicus [6] it was 2220 mg. The AUC(0-inf) in series [7] was 16100 ng·h/mL.

Broadly, the Tmax is the time at which the peak concentration occurs. Usually Cmax stands for the highest concentration seen after dosing. In general, half-life refers to how long it takes for the measured level to halve. A lower half-life goes with fast loss. Regarding `[2H]C([2H])([2H])Oc1ccc(C([2H])([2H])c2cc([C@@H]3O[C@H](CO)[C@@H](O)[C@H](O)[C@H]3O)ccc2Cl)cc1`, the Tmax in series [8] came out at 45 min. Also, the Activity with Rattus norvegicus [1] came out at 101 mg; with Rattus norvegicus [3], 1990 mg; with Rattus norvegicus [6], 2100 mg. The Cmax in series [9] was determined as 1400 ng/mL. In series [7], this compound had an AUC(0-inf) of 5350 ng·h/mL. Besides, the half-life in series [10] was 340 min.

As to `CCOc1ccc(Cc2cc([C@@H]3O[C@H](CO)[C@@H](O)[C@H](O)[C@H]3O)ccc2Cl)cc1` [DAPAGLIFLOZIN], in [11], the remaining at 120 h amounted to 43%. The AUC(0-inf) in [7] was 11700 ng·h/mL.

For `[2H]C([2H])([2H])C([2H])([2H])Oc1ccc(Cc2cc([C@@H]3O[C@H](CO)[C@@H](O)[C@H](O)[C@H]3O)ccc2Cl)cc1`, the Activity stood at 145 mg with Rattus norvegicus [1]; 3470 mg in the series with Canis familiaris [2]; 2150 mg in the series with Rattus norvegicus [3]; 12000 mg in the series on Canis familiaris [5]; 2300 mg with Rattus norvegicus [6]. In series [7], this compound gave an AUC(0-inf) of 22600 ng·h/mL.
